According to the RNAGym collection of RNA variant scans (doi:10.1126/science.aae0568):
This sample holds only a part of the variants without activity.

B1: tRNA (parent)
chain: GUUCCGUUGGCGUAAUGGUAACGCGUCUCCCUCCUAAGGAGAAGACUGCGGGUUCGAGUCCCGUACGGAACG

Variants of: B1
Assay: yeast fitness relative to wild type (ratio to wild type); higher = fitter; tRNA-Arg(CCU), competitive growth, 37 C, YPD
Procedure, shortened: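 Genotype frequency changes were the basis for Darwinian fitness relative to wild type. The frequencies came from 100-nucleotide paired-end sequencing of gene amplicons from the start population and each end population of pooled yeast strains with tRNA-Arg(CCU) gene variants at the native locus. Competition ran in YPD at 37°C for 24 hours in six replicates, genotypes needed ≥ 100 starting reads, and estimates < 0.5 were set to 0.5.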
For A15G A45U G48A G56A, the yeast fitness was 0.717. With A15G A57U the yeast fitness was 0.636. Variant A15G A57U G68U has a yeast fitness of no more than 0.5. In the case of A15G A65C A69U, the yeast fitness is reported as 0.705. Work on A15G A65G yielded a yeast fitness of 0.962. In the case of A15G A65U, the yeast fitness is reported as 0.841. For A15G A69G, the yeast fitness was 1.05. A15G A69U showed a yeast fitness of 1.04. In the case of A15G A70U, the yeast fitness is reported as 1.03. A15G C22A C29U U54C showed a yeast fitness of no more than 0.5. A15G C22G A36U A40G A69U gave a yeast fitness of no more than 0.5. For A15G C22G G23C A43C G50C A70U, the yeast fitness was no more than 0.5. For A15G C22U A36U C60A, the yeast fitness was 0.589. With A15G C22U A36U C62U the yeast fitness was no more than 0.5. A15G C22U A70C showed a yeast fitness of 0.594. A15G C22U G68C gave a yeast fitness of no more than 0.5. Variant A15G C24A has a yeast fitness of 0.587. A15G C24A C29G U35G G41C C62U U64A showed a yeast fitness of no more than 0.5. Work on A15G C24A U54G A65C yielded a yeast fitness of no more than 0.5. A15G C24G showed a yeast fitness of 0.586. In the case of A15G C24G A37G, the yeast fitness is reported as no more than 0.5. For A15G C24G A65C, the yeast fitness was no more than 0.5. A15G C24G C29U C34G U35C C46G showed a yeast fitness of 0.618. In the case of A15G C24G C29U C34G U35C C46G A65G, the yeast fitness is reported as no more than 0.5. Variant A15G C24G C29U C34G U35C C49U C62U has a yeast fitness of no more than 0.5. Work on A15G C24G C66G yielded a yeast fitness of no more than 0.5. For A15G C24G G48C, the yeast fitness was no more than 0.5. A15G C24G U26A G52A G68C showed a yeast fitness of 0.717. A15G C24G U32A G41A gave a yeast fitness of no more than 0.5. Variant A15G C24U has a yeast fitness of 1.01. Work on A15G C24U C29U C30G U35G C66U yielded a yeast fitness of no more than 0.5. For A15G C27A C31A A57C, the yeast fitness was no more than 0.5. In the case of A15G C27A C46U, the yeast fitness is reported as 0.627. A15G C27A C49U C55G gave a yeast fitness of no more than 0.5. A15G C27A G44A C62U A65U gave a yeast fitness of no more than 0.5. A15G C27A G51C gave a yeast fitness of no more than 0.5. In the case of A15G C27G, the yeast fitness is reported as 0.564. Variant A15G C27G A42G G63A has a yeast fitness of no more than 0.5. Work on A15G C27G A43G U59A yielded a yeast fitness of no more than 0.5. With A15G C27G C55U the yeast fitness was no more than 0.5. A15G C27U showed a yeast fitness of 0.939. For A15G C27U A65G, the yeast fitness was 0.748. In the case of A15G C27U A69U, the yeast fitness is reported as 0.808. With A15G C27U C29U A37C C60U A69C the yeast fitness was no more than 0.5. A15G C27U C34U A57U C62A gave a yeast fitness of 0.563. A15G C27U C62G showed a yeast fitness of 0.627. For A15G C27U G44A G56C, the yeast fitness was no more than 0.5. Variant A15G C29A has a yeast fitness of 0.558. A15G C29A A37G showed a yeast fitness of no more than 0.5. Variant A15G C29A A40G G48A has a yeast fitness of no more than 0.5. In the case of A15G C29A A57C, the yeast fitness is reported as no more than 0.5. Variant A15G C29A C34G U59A C62U has a yeast fitness of no more than 0.5. A15G C29A C61A C66G gave a yeast fitness of 0.535. Work on A15G C29A G39A yielded a yeast fitness of 0.572. For A15G C29A G39A C46U, the yeast fitness was no more than 0.5. A15G C29A G39A C49U showed a yeast fitness of no more than 0.5. In the case of A15G C29A G58A, the yeast fitness is reported as 0.57. In the case of A15G C29G, the yeast fitness is reported as 0.635. A15G C29G C31A A37G gave a yeast fitness of no more than 0.5. For A15G C29G C34G C66G, the yeast fitness was no more than 0.5. Variant A15G C29G C34G U64C has a yeast fitness of no more than 0.5. A15G C29G C46U showed a yeast fitness of 0.52. With A15G C29G C49U the yeast fitness was 0.606. Work on A15G C29G G52A C66U yielded a yeast fitness of 0.671. In the case of A15G C30A, the yeast fitness is reported as 0.807. In the case of A15G C30A C49G C55U, the yeast fitness is reported as no more than 0.5. A15G C30A U59C C62U G68U gave a yeast fitness of no more than 0.5. For A15G C30G, the yeast fitness was 0.631. Variant A15G C30G A37C has a yeast fitness of no more than 0.5. Variant A15G C30G A37C A65U C66G has a yeast fitness of no more than 0.5. In the case of A15G C30G A37C C49U G63A, the yeast fitness is reported as no more than 0.5. For A15G C30G A40U A42C C49G, the yeast fitness was no more than 0.5. For A15G C30G A42C A43C C46G, the yeast fitness was no more than 0.5. With A15G C30G C31A the yeast fitness was no more than 0.5. Variant A15G C30G C62G has a yeast fitness of no more than 0.5. A15G C30G C66U gave a yeast fitness of no more than 0.5. In the case of A15G C30G G68A, the yeast fitness is reported as no more than 0.5. In the case of A15G C30G U64C, the yeast fitness is reported as no more than 0.5. Variant A15G C30U has a yeast fitness of 0.894. Variant A15G C30U A70C has a yeast fitness of 0.615. With A15G C30U C33A G41C C46U G48C the yeast fitness was 0.551. In the case of A15G C30U G52A A70U, the yeast fitness is reported as 0.581. A15G C31A showed a yeast fitness of 0.623. A15G C31A C55U gave a yeast fitness of no more than 0.5. With A15G C31A C66G G68C the yeast fitness was 0.563. A15G C31A G41C C49U gave a yeast fitness of no more than 0.5. In the case of A15G C31A U54C, the yeast fitness is reported as no more than 0.5. In the case of A15G C31G A40U, the yeast fitness is reported as 0.586. A15G C31G C66U gave a yeast fitness of 0.601. In the case of A15G C31G U35C, the yeast fitness is reported as 0.531. With A15G C31G U35C A57U the yeast fitness was no more than 0.5. For A15G C31U A42U A70U, the yeast fitness was 0.602. A15G C31U A45U showed a yeast fitness of 0.668. With A15G C31U U35C the yeast fitness was 0.609. In the case of A15G C31U U47G G58C C62U, the yeast fitness is reported as no more than 0.5. In the case of A15G C33A U54A, the yeast fitness is reported as no more than 0.5. For A15G C33G G39C, the yeast fitness was no more than 0.5. Variant A15G C33G G44A C46G C66U has a yeast fitness of no more than 0.5. A15G C33G G50A gave a yeast fitness of no more than 0.5. A15G C33G G51A showed a yeast fitness of 0.665. Variant A15G C33U A65U has a yeast fitness of 0.543. Variant A15G C34A has a yeast fitness of 0.811. A15G C34U A42G C49A gave a yeast fitness of no more than 0.5. For A15G C34U A42U U47A A57G, the yeast fitness was no more than 0.5. With A15G C34U C49A the yeast fitness was 0.6. For A15G C34U G44C G50C C62U, the yeast fitness was no more than 0.5. Variant A15G C46G has a yeast fitness of 0.897. A15G C46G C55U gave a yeast fitness of no more than 0.5. For A15G C46G C61G, the yeast fitness was 0.567. A15G C46G G52A showed a yeast fitness of 0.576. Variant A15G C46U A65U has a yeast fitness of 0.735. A15G C46U A69C showed a yeast fitness of 0.835. Work on A15G C46U A70U yielded a yeast fitness of 0.829. A15G C46U C61G gave a yeast fitness of 0.581. A15G C49A showed a yeast fitness of 0.735. Work on A15G C49A A69U yielded a yeast fitness of 0.579. With A15G C49G G56C the yeast fitness was no more than 0.5. A15G C49U A69C gave a yeast fitness of 0.875. With A15G C55G the yeast fitness was 0.641. In the case of A15G C55U, the yeast fitness is reported as 0.75. Work on A15G C55U G56A yielded a yeast fitness of 0.58. A15G C55U U59C A65C gave a yeast fitness of no more than 0.5. With A15G C60A the yeast fitness was 0.687. Work on A15G C60G yielded a yeast fitness of 0.668. A15G C61A showed a yeast fitness of 0.589. Work on A15G C61G yielded a yeast fitness of 0.698. In the case of A15G C61G A70C, the yeast fitness is reported as 0.639. A15G C61U showed a yeast fitness of 0.65. Work on A15G C61U A65U C66U yielded a yeast fitness of no more than 0.5. Work on A15G C61U G67A yielded a yeast fitness of 0.549. Work on A15G C62A yielded a yeast fitness of 0.798. Work on A15G C62U yielded a yeast fitness of 0.994. Variant A15G C62U A69U has a yeast fitness of 0.934. In the case of A15G C62U A70U, the yeast fitness is reported as 0.73. For A15G G17A A65G, the yeast fitness was no more than 0.5. For A15G G17A C29G C31U C46A, the yeast fitness was no more than 0.5. A15G G17A C30A U47C gave a yeast fitness of no more than 0.5. A15G G17A C33U G39C showed a yeast fitness of 0.54. A15G G17A C46U showed a yeast fitness of 0.738. Work on A15G G17A U26C C61U G67A yielded a yeast fitness of no more than 0.5. A15G G17C C33A C46A G52A gave a yeast fitness of no more than 0.5. For A15G G17C C34U C60A, the yeast fitness was no more than 0.5. In the case of A15G G17C G23A G25A C66U, the yeast fitness is reported as no more than 0.5. Variant A15G G18A A45C has a yeast fitness of 0.57. Work on A15G G18A C49U yielded a yeast fitness of 0.669. With A15G G18A G38C the yeast fitness was no more than 0.5. Work on A15G G18A G58C A69U yielded a yeast fitness of no more than 0.5. In the case of A15G G23A, the yeast fitness is reported as 0.931. For A15G G23A G25A G38A, the yeast fitness was 0.746. For A15G G23A G25A G38A A70U, the yeast fitness was no more than 0.5. Work on A15G G23A G50A A57C A65U yielded a yeast fitness of 0.6. In the case of A15G G23C A45G G52A, the yeast fitness is reported as 0.65. In the case of A15G G23C A45G G52A G63A, the yeast fitness is reported as no more than 0.5. In the case of A15G G23U C24G A45G, the yeast fitness is reported as 0.554. For A15G G25A C27U C49U, the yeast fitness was 0.714. Work on A15G G25A C30A G52A yielded a yeast fitness of 0.563. With A15G G25A C49U A65U the yeast fitness was 0.58. In the case of A15G G25A C60U G68C, the yeast fitness is reported as 0.561. In the case of A15G G25A C61U, the yeast fitness is reported as 0.558. Work on A15G G25A C61U A70U yielded a yeast fitness of no more than 0.5. A15G G25A G38A gave a yeast fitness of no more than 0.5. A15G G25C C31U A70U showed a yeast fitness of no more than 0.5. A15G G25C G48A G56A gave a yeast fitness of 0.79. In the case of A15G G25C G48C, the yeast fitness is reported as 0.576. A15G G25C G67A A70G gave a yeast fitness of no more than 0.5. With A15G G38A the yeast fitness was 0.866. Work on A15G G38A A40G A69U yielded a yeast fitness of no more than 0.5.
